We go through 14 compounds from ChEMBL document CHEMBL1150066, “Cytotoxic activity of tetraprenylphenols related to suillin, an antitumor principle from Suillus granulatus” (J Nat Prod, 1992).

Assay type in all cases: functional, cell-based; call rule not given here
A short description of assay [1]: Cytotoxicity against human NSCLC-N6 cells after 72 hrs by MTT assay. The conditions noted are these: NSCLC-N6, 72 h. In a few lines:
(§1)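 Cells per well: NSCLC-N6 0.2×10^5, KB 0.1×10^5, P388 0.05×10^5, in RPMI 1640 with 5% fetal calf serum, penicillin/streptomycin and 2 mM glutamine. Test solution added at decreasing concentrations in duplicate wells, then 72 h at 37° in 5% CO2. MTT added for 4 h, formazan dissolved in […], A570 read. IC50 taken from the dose/effect curve relative to controls.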

The test system of assay [2] is P388. Kind of assay: Cytotoxicity against mouse P388 cells after 72 hrs by MTT assay. The conditions noted are these: P388, 72 h. In a few lines:
as §1
For orientation: Formazan colour is commonly taken as a measure of viable cells.

Assay [3] relates to KB. Kind of assay: Cytotoxicity against human KB cells after 72 hrs by MTT assay. Summed up:
as §1

For assay [4], the system named is KB. Briefly: Cytotoxicity against human KB cells at 5 ug/ml after 72 hrs by MTT assay.
In assay [5] the test system is KB. Briefly: Cytotoxicity against human KB cells at 10 ug/ml after 72 hrs by MTT assay.
Assay [6] relates to P388. Briefly: Cytotoxicity against mouse P388 cells at 5 ug/ml after 72 hrs by MTT assay.
Assay [7] can be described thus: Cytotoxicity against human NSCLC-N6 cells at 5 ug/ml after 72 hrs by MTT assay.

≈ marks a conversion by molar mass, not a printed value.

With `COc1c(O)cc(O)cc1C/C=C(\C)CC/C=C(\C)CC/C=C(\C)CCC=C(C)C`, the IC50 was found to be 2.2 µg/mL (≈ 5.33 µM) in assay [1], 2.1 µg/mL (≈ 5.09 µM) in the assay with P388 [2] and 5 µg/mL (≈ 12.1 µM) in the assay on KB [3].
As to `CC(=O)Oc1ccc(O)c(O)c1CCC(C)CCCC(C)CCCC(C)CCCC(C)C` (configuration not stated), the IC50 is 4.5 µg/mL (≈ 10 µM) in assay [1], 8.2 µg/mL (≈ 18.3 µM) with P388 [2] and 6.3 µg/mL (≈ 14 µM) in the assay with KB [3].
For the compound `CC(=O)Oc1ccc2c(c1OC(C)=O)C=CC(C)(CC/C=C(\C)CC/C=C(\C)CCC=C(C)C)O2` (configuration not stated), the results for the IC50 (in assay [1]; in the assay on P388 [2]; in the assay with KB [3]) were 0.7 µg/mL (≈ 1.46 µM), 0.3 µg/mL (≈ 0.624 µM) and 1 µg/mL (≈ 2.08 µM), respectively.
As to `CC(=O)Oc1cc(C/C=C(\C)CC/C=C(\C)CC/C=C(\C)CCC=C(C)C)c(OC(C)=O)c(OC(C)=O)c1`, the IC50 in assay [1] is 0.8 µg/mL (≈ 1.52 µM); in the assay on P388 [2], 0.4 µg/mL (≈ 0.762 µM); with KB [3], 0.9 µg/mL (≈ 1.72 µM).
Turning to `CC(=O)Oc1ccc(O)c(O)c1C/C=C(\C)CC/C=C(\C)CC/C=C(\C)CCC=C(C)C` [TETRAPRENYLPHENOLSUILLIN], the IC50 in assay [1] was 1 µg/mL (≈ 2.27 µM); in the assay on P388 [2], 0.8 µg/mL (≈ 1.82 µM); in the assay on KB [3], 0.7 µg/mL (≈ 1.59 µM).
In the same order, the values of `CC(=O)Oc1ccc(OC(C)=O)c(OC(C)=O)c1C/C=C(\C)CC/C=C(\C)CC/C=C(\C)CCC=C(C)C` are 1.9 µg/mL (≈ 3.62 µM), 5 µg/mL (≈ 9.53 µM) and 2 µg/mL (≈ 3.81 µM).
As for `CC(=O)Oc1c(O)cc(O)cc1C/C=C(\C)CC/C=C(\C)CC/C=C(\C)CCC=C(C)C`, the IC50 in assay [1] was 2.3 µg/mL (≈ 5.22 µM); in the assay on KB [4] it was “Not Active”; in the assay on P388 [2], 2.3 µg/mL (≈ 5.22 µM).
Regarding `COc1ccc(O)c(O)c1C/C=C(\C)CC/C=C(\C)CC/C=C(\C)CCC=C(C)C`, the values for the IC50 (in assay [1]; in the assay on KB [4]; in the assay on P388 [2]) were > 5 µg/mL, “Not Active” and 2.8 µg/mL (≈ 6.79 µM), respectively.
On to `CC(=O)Oc1ccc2c(c1OC(C)=O)CCC(C)(CCCC(C)CCCC(C)CCCC(C)C)O2` (configuration not stated), for which the IC50 in assay [1] turned out to be 0.9 µg/mL (≈ 1.84 µM); in the assay on P388 [2], 0.7 µg/mL (≈ 1.43 µM); in the assay on KB [3] it was 1.1 µg/mL (≈ 2.25 µM).
Take `CC(=O)Oc1c(O)ccc(O)c1C/C=C(\C)CC/C=C(\C)CC/C=C(\C)CCC=C(C)C`: the concentration for half-maximal inhibition (IC50) worked out at 2.9 µg/mL (≈ 6.58 µM) in assay [1], 0.9 µg/mL (≈ 2.04 µM) in the assay on P388 [2] and 2.5 µg/mL (≈ 5.67 µM) in the assay with KB [3].
For `CC(=O)Oc1ccc(OC(C)=O)c(OC(C)=O)c1CCC(C)CCCC(C)CCCC(C)CCCC(C)C` (configuration not stated), the IC50 in assay [1] is 9 µg/mL (≈ 16.9 µM); in the assay with P388 [2], > 16.6 µg/mL; in the assay with KB [3] it was > 10 µg/mL.
Take `COc1ccc(OC(C)=O)c(C/C=C(\C)CC/C=C(\C)CC/C=C(\C)CCC=C(C)C)c1OC`: the IC50 amounted to 5.8 µg/mL (≈ 12.4 µM) in assay [1], 3.7 µg/mL (≈ 7.89 µM) with P388 [2] and 7.5 µg/mL (≈ 16 µM) with KB [3].
`COc1ccc(OC)c(OC)c1C/C=C(\C)CC/C=C(\C)CC/C=C(\C)CCC=C(C)C`: the IC50 in assay [1] is > 10 µg/mL; with KB [5], “Not Active”; in the assay with P388 [2] it was > 10 µg/mL.
Consider `CC(C)=CCC/C(C)=C/CC/C(C)=C/CCC1(C)C=Cc2c(ccc(O)c2O)O1` (configuration not stated), for which the IC50 result (in the assay with P388 [6]; in the assay on KB [4]; in assay [7]) was “Not Active” each time.

As a reminder, the IC50 is the point on the concentration scale where inhibition reaches its midpoint. Read a high IC50 as weaker potency in that assay.
